MrgX1 ag – activates human MrgX1 receptor signaling. Q96LB2. B-score at 10 µM. MrgX1-HEK293 cells, Fluo-4 calcium fluorescence, agonist mode; stronger effect = higher value. hit rate 0.44% among 310,000;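 active = calcium response B-score plate-corrected fluorescence ratio at least 3 library SD, with starting fluorescence B-score inside 5 SD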
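Material: HEK293 cells stably expressing human MrgX1 receptor | Quantity: 15,000 cells per well | Times: Cells plated overnight, dye loaded 0.5 h 37 °C, 0.5 h room temperature | Measured by: Kinetic Fluo-4 NW fluorescence of intracellular calcium | Control set: Positive and negative controls per plate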
RGS4 block – inhibitors of human RGS4 | P49798 | HEK293 M3R/RGS4 inducible, Fluo-4 calcium flux; stronger effect = higher value; triggered by carbachol at its EC20 | B-score at 10 µM | hit rate 0.45% among 310,000;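 active = B-score, a plate-corrected calcium signal, over three deviations above library mean, with baseline fluorescence within five deviations of library mean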;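 also: RGS4 expression induced by doxycycline in cells with stable M3 receptor; B-score is computed from the integrated fluorescence ratio over baseline after carbachol; higher B-score means a larger calcium signal and so more RGS4 inhibition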
Target sequence (P49798 whole entry, looked up): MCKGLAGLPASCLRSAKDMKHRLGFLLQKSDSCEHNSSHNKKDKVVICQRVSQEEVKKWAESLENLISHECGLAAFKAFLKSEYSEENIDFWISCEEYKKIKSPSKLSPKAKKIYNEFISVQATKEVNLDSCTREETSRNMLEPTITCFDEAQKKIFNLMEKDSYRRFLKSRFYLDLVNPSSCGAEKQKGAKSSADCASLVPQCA
RGS4 pot – potentiators or activators of RGS4 | hit rate 0.92% among 310,000 | HEK293 M3R/inducible RGS4, carbachol calcium flux Fluo4; stronger effect = lower value | B-score at 10 µM;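 active = B-score of the integrated calcium signal more than 4 SD below the library mean, with starting fluorescence not abnormally high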;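 also: negative B-score means reduced calcium response which marks RGS4 activation or potentiation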
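Test system: HEK293 cells with stable M3R and inducible RGS4; also added: carbachol at ECmax as muscarinic agonist stimulus; schedule: dye loading 30 min 37 °C, buffer rest 30 min RT; technique: kinetic calcium fluorescence imaging with Fluo4-AM dye, 2 µM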
MrgX1 allo act – human MrgX1 positive allosteric modulation, primary screen; MrgX1-HEK293, Fluo-4 calcium flux, FDSS; stronger effect = higher value; B-score at 10 µM; hit rate 0.63% among 310,000; AID 588675;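 active = plate-corrected calcium response at least 3 library SD above typical, normal starting fluorescence, not activating the receptor alone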;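 also: compound read alongside a low EC10 to EC30 dose of BAM8-22 agonist; peak minus trough fluorescence over baseline measured at the second addition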
Hep lipid drop – modulators of hepatic lipid droplet formation. AML12 mouse hepatocytes, oleate lipid droplets, BODIPY imaging. inhibition, % at 6.5 µM. hit rate 0.4% among 240,000;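 active = lipid droplet intensity inhibited by at least 50%, with more than 500 cells counted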
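Material – AML12 mouse liver cells · Also added – oleate loading, 100 µM · Compound dosing – 6.5 µM single-point dosing · Times – overnight treatment with compound plus oleate · Measured by – fluorescence imaging, 20x objective, two fields per well · Read-out – percent inhibition of filter-corrected integrated lipid droplet intensity per well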
MrgX1 antagonist – human MrgX1 receptor antagonism, primary screen. MRGX1-HEK293 calcium flux, Fluo-4, BAM8-22 antagonism; stronger effect = lower value. AID 588676. hit rate 1.3% among 310,000. Q96LB2. B-score at 10 µM;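 active = calcium-response B-score plate-corrected more than 3 library SD below zero, starting fluorescence within 5 deviations, no agonist response on first addition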;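 also: peak minus trough fluorescence over baseline after final BAM8-22 challenge near maximal dose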
RGS4 act valid – RGS4 activation, validation assay. inhibition, % at 10 µM. AID 602282. hit rate 89% among 1,100. HEK293 M3R/RGS4 inducible, carbachol calcium flux Fluo4. shares compounds with RGS4 pot;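 active = inhibition above 3 SD of the buffer control wells, cut at about 41% in these data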;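 also: signal is the integrated peak-minus-minimum Fluo4 fluorescence over baseline ratio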
RGS4 act ctr – RGS4 activator counter-screen hit in non-induced cells | shares compounds with RGS4 pot | HEK293 M3R non-induced RGS4, Fluo4 calcium flux; after carbachol challenge at its EC90 | inhibition, % at 10 µM | hit rate 82% among 1,100;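 active = inhibition exceeding 3 SD of buffer-only control wells, cut at about 26% in these data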;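 also: percent drop in integrated peak-minus-baseline over baseline Fluo4 ratio after carbachol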
* = called active by the depositor; i = inactive; · = not tested or not shown. Hits are enriched below; roughly 3.8% of the tested compounds scored in any of these assays.

SMILES | MrgX1 ag | RGS4 block | RGS4 pot | MrgX1 allo act | Hep lipid drop | MrgX1 antagonist | RGS4 act valid | RGS4 act ctr
CC(Oc1cccc2cccnc12)C(=O)N/N=C/c1ccc2c(c1)OCO2 (configuration not stated) | i | i | -13* | i | · | i | 0 | 0
O=C(COc1ccc(Cl)cc1Cl)Nc1ccc(CN2CCOCC2)cc1 | i | i | i | i | 2 | i | · | ·
CCOC(=O)N1CCN(c2ccnc3cc(Cl)ccc23)CC1 | i | i | -13* | i | -33 | i | 92* | 95*
COc1ccccc1N1CCN(C2CCCN(C(=O)CC(F)(F)F)C2)CC1 (configuration not stated) | i | i | i | i | 3 | i | · | ·
C(#CCN1CCCC1)CC(c1ccccc1)c1ccccc1 | i | i | -13* | i | 10 | i | 92* | 93*
CCCn1c(SCC(N)=O)nc2c(c1=O)C1(CCCC1)Cc1ccccc1-2 | i | i | i | i | · | i | · | ·
COc1ccc(N2CCN(c3ncnc4scc(-c5ccccc5)c34)CC2)cc1 | i | i | -7.9* | i | -10 | i | 54* | 0
COc1cccc(C(=O)Nc2nnc(-c3ccc(F)cc3)o2)c1 | i | i | i | i | -37 | i | · | ·
Cc1ccc(-c2csc(=Nc3cccnc3)n2CCCn2ccnc2)cc1C | i | i | -8.8* | i | -12 | i | 92* | 93*
CCOC(=O)c1cnc2ccc(OCC)cc2c1N1CCN(c2ccccc2OC)CC1 | i | i | -9.1* | i | -5 | i | 93* | 93*
S=C(NCc1ccccc1)NN1CCOCC1 | i | i | i | i | 15 | i | · | ·
Cc1cccc(C)c1NC(=O)C1CSC2(C)CCC(=O)N12 (configuration not stated) | i | i | i | i | · | i | · | ·
C=CCc1cc2c(oc(=O)c3ccccc32)c(C)c1O | i | i | -9* | i | -7 | i | 49* | 84*
c1ccc2nc3c(nc2c1)OCC1CCCCN31 (configuration not stated) | i | i | -7.6* | i | · | i | 72* | 84*
CCCCN(CC)C(=O)C1CCC(CNS(=O)(=O)c2cccc3nsnc23)CC1 (configuration not stated) | i | i | i | i | 8 | i | · | ·
CCOC(=O)NC1(C(F)(F)F)NC(=O)N(c2ccc(F)cc2)C1=O (configuration not stated) | i | i | i | i | 3 | i | · | ·
CCN(CC)CC#CC(O)(c1ccccc1)c1ccccc1 | i | i | -13* | i | 0 | i | 94* | 92*
CCN(Cc1ccccc1)C(=O)CCS(=O)(=O)c1cc2c(cc1Cl)NC(=O)CO2 | i | i | i | i | -76 | i | · | ·
N#CC(C#N)=C1C=CC=CN1/C(=C\c1ccco1)C(=O)c1ccccc1 | i | · | · | i | 1 | i | · | ·
Cc1nc(CN2CCN(Cc3nc(C(c4ccccc4)c4ccccc4)no3)CC2)cs1 | i | i | -13* | i | -10 | i | 92* | 79*
CSc1ccc(CN2CCC(Oc3ccc(C(=O)N4CCCC4)cc3)CC2)cc1 | i | i | -8.5* | i | -19 | i | 87* | 39*
COc1ccc2oc(C(=O)OCC(=O)Nc3ccccc3)c(C)c2c1 | i | i | i | i | -2 | i | · | ·
